Compound activity (PubChem)
NS3 helicase inh: HCV NS3 helicase inhibition; hit rate 0.56% among 290,000; inhibition, % at 10.9 µM; NS3 helicase DNA unwinding, Cy5 molecular beacon fluorescence; AID 1800;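 active means inhibition above the mean of all tested compounds plus 3 SD, set per campaign, cut at about 35% in these data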;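 further: 0% = DMSO wells and 100% = thioflavine S control wells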
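Assay system – hepatitis C virus NS3 helicase domain fragment enzyme · Buffer or medium – MOPS pH 6.5, MgCl2, DTT, Tween20, BSA · Reagent – Cy5/quencher beacon DNA duplex and ATP to start · Compound – single 10.9 µM dose · Timing – 1 h at 25 °C · Technique – Cy5 beacon fluorescence read at start and 1 h · Measure – % inhibition of unwinding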
ALR inh: inhibitors of human sulfhydryl oxidase ALR; purified ALR, DTT oxidation, H2O2 HRP-luminol luminescence; inhibition, % (concentration not given with the values); hit rate 3.8% among 290,000; P55789;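 active means mean replicate inhibition above about 79%, with every replicate also reaching it, limit read from the data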
Target sequence (P55789 whole entry, looked up): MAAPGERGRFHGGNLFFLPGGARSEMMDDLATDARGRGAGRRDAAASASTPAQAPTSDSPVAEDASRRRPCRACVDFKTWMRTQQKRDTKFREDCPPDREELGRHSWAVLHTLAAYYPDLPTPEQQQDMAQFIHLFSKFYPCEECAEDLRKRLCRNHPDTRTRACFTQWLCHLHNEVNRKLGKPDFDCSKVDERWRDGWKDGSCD
core dimer inh: HCV core protein dimerization inhibition | hit rate 0.33% among 300,000 | TR-FRET GST/Flag-core106 dimerization, 1536-well | inhibition, % at 5 µM | AID 1899;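 active means inhibition above the mean of all tested compounds plus 3 SD, set per screening campaign, cut at about 45% in these data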
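Assay system – GST-tagged and Flag-tagged HCV core protein residues 1-106 · Quantity – core106 proteins, GST 13.5 nM and Flag 17 nM · Benchmarks – unlabelled core106 and no-GST-core106 wells · Read-out basis – percent inhibition of core106 dimerization signal · Detection – time-resolved FRET, ex 340 nm, em 617 and 671 nm · Schedule – 4 h at 22.5 °C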
ZTA DNA inh: ZTA (EBV) inhibition in EBNA-1 counter-screen. P03206. ZTA-DNA binding, fluorescence polarization. inhibition, % at 11 µM. hit rate 0.15% among 320,000; in the data active means inhibition above about 33%
Target sequence (P03206 whole entry, looked up): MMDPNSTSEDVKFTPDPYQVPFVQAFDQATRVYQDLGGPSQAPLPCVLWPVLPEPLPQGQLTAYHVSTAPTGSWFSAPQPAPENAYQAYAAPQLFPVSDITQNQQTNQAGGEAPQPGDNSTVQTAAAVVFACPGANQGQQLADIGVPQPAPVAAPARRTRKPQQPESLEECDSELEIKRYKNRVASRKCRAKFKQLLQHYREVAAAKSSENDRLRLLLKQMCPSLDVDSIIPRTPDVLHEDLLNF
EBNA-1 inhibitor: blocks EBNA-1 binding to DNA. EBNA-1 DNA binding, fluorescence polarization. inhibition, % at 14.8 µM. hit rate 0.34% among 300,000. AID 1950; in the data active means inhibition above about 28%
PfM18AAP inh: blocks P. falciparum M18 aspartyl aminopeptidase; hit rate 1.2% among 290,000; recombinant PfM18AAP, H-Glu-NHMec fluorogenic cleavage; AID 1822; inhibition, % at 7.35 µM;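 active means inhibition above the campaign mean inhibition over all tested compounds plus 3 SD, cut at about 28% in these data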;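 further: 0% = plate median of test compound wells and 100% = 2 mM ZnCl2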
An asterisk follows results filed as active; ? = inconclusive; / = no result shown. Only some compounds are listed: those with a hit (about 5.2% of all), similar ones and a draw of the others.

SMILES	NS3 helicase inh	ALR inh	core dimer inh	ZTA DNA inh	EBNA-1 inhibitor	PfM18AAP inh
Cc1csc(N)n1	2	/	16	12	-1	-1
O=C(N1CCOCC1)N1c2ccccc2Sc2ccccc21	-7	99*	-3	-3	8	5
O=C(NC1CCCN(CCc2ccccc2)C1)C1CCCC1 (stereo not drawn)	3	0	-4	-7	-3	-1
C/C(=N\NC(=O)Cc1ccc(F)cc1)c1ccc(O)cc1	-2	99*	-17	6	-7	5
CC(C)(C)C(=O)CC1(O)C(=O)N(Cc2ccccc2)c2ccccc21 (stereo not drawn)	3	/	0	0	12	-9
CSc1ccc(CN2CCN(C(=O)CC(C)C)CC2)cc1	-5	-7	-10	3	-17	-2
Oc1c(Br)cc(/C=N/NC(=S)NCc2ccco2)cc1Br	26	89*	-1	-1	2	13
O=C(CN1C(=O)C2CC=CCC2C1=O)Nc1ccccc1N1CCCC1 (stereo not drawn)	/	?	-4	-18	5	/
COc1ccc(O)c(/C=C(\C#N)C(=O)Nc2cccnc2)c1	9	98*	2	16	7	2
Cc1ccc2nc(C)cc(C(=O)OCC(=O)c3ccc(Cl)c([N+](=O)[O-])c3)c2c1	5	-1	39	1	4	4
CCN(CC)c1ccc(/C=N\NC(N)=O)cc1	2	99*	-15	2	-5	6
O=[N+]([O-])c1ccc(O)c(/C=N/Nc2ccccn2)c1	16	/	-19	11	-1	11
CCOC(=O)N1CCC(NC(=O)CN(c2ccc(C(C)C)cc2)S(=O)(=O)c2c(C)nn(C)c2C)CC1	1	-1	11	-4	1	-1
Cc1ccc(-n2nc(-c3cccnc3)cc2C(=O)N2CCOCC2)c(C)c1	5	-29	42	0	1	-3
COc1cccc(/C=N/NC(=O)c2nc(-c3ccccc3)cc(-c3ccccc3)n2)c1	-4	-3	50*	3	-14	-6
Cc1ccc(S(=O)(=O)NC(CC(C)C)C(=O)NCCCn2nc(C)cc2C)cc1 (stereo not drawn)	/	-4	/	-6	/	/
COC(=O)c1ccc(CN2CCc3ccccc32)cc1	-8	98*	-4	-3	-7	6
Cc1cc(C(=O)OCC(=O)Nc2ccccc2Br)c(C)o1	/	-2	/	/	/	/
CCOCc1cc(CN2CCCC(CNC(=O)c3ccco3)C2)ccc1OC (stereo not drawn)	-4	-5	-6	-12	-3	-2
O=C(COC(=O)Cc1ccc(S(=O)(=O)N2CCCCC2)s1)Nc1ccc2c(c1)OCO2	7	0	63*	-1	10	5
CC1CCCCN1S(=O)(=O)c1ccc(C(=O)Nc2nnc(C3=COCCO3)o2)cc1 (stereo not drawn)	11	97*	-1	4	4	7
O=[N+]([O-])c1ccc(Cl)c2c1C1C=CCC1C(c1ccccn1)N2 (stereo not drawn)	22	-20	58*	0	13	9
O=S(=O)(c1ccc(-c2csc(-c3cccnc3)n2)cc1)N1CCCCC1	-4	62	14	-8	6	2
N#Cc1ccccc1Cn1c(=O)n(Cc2ccc(C(=O)NCc3ccco3)cc2)c(=O)c2sccc21	-4	94*	31	15	15	2
CC1=Nc2ccccc2N=C(NC(=O)c2ccccc2)C1c1ccc(Cl)cc1 (stereo not drawn)	5	0	13	-23	-33	2
SMILES	NS3 helicase inh	ALR inh	core dimer inh	ZTA DNA inh	EBNA-1 inhibitor	PfM18AAP inh
N#CC(C#N)=c1ccc2c(c1)NC1(CCCCC1)N=2	21	58	-8	40*	38*	6
CCc1ccc(-c2csc(NC(=O)C3=NN(c4ccccc4)C(=O)CC3)n2)cc1	10	0	42	3	9	-5
O=C(CN1CCOc2ccccc21)NC1CC1	23	87*	-2	21	7	21
COc1ccc(/C=C/C(=O)NC(=S)NNC(=O)Cc2cccs2)cc1	1	-15	4	9	3	3
Cc1ccc2oc(C(=O)NCc3ncc(C)[nH]3)c(C)c2c1	-11	-3	4	1	-2	3
CN(C)S(=O)(=O)c1cccc(NC(=O)CSc2nc3c(cc2C#N)C(=O)CC(C)(C)C3)c1	10	98*	8	-4	3	-4
Cc1nn(CCc2n[nH]c(=S)n2-c2ccc(F)cc2)c(C)c1[N+](=O)[O-]	3	81*	2	6	8	-8
Cc1ccc(C)c(-c2nc3ccc(N)cc3[nH]2)c1	-4	99*	-5	-6	-1	-1
CCN(CC)Cc1c(-c2ccccc2)[nH]c2ccc(C)cc2c1=O	0	97*	2	4	-2	2
S=c1[nH]cnc2scc(-c3ccc(Cl)cc3)c12	4	10	-1	-3	-12	6
CCCn1c(NCc2c[nH]c3ccccc23)nc2ccccc21	-12	/	1	-10	1	3
CCOC(=O)N1CCN(C(=O)CSCc2ccccc2C)CC1	-2	4	-4	4	-7	-4
CC(=O)c1ccc2c(c1)N(CCCN1CCC(CCO)CC1)c1ccccc1S2	/	96*	-21	-17	0	/
COc1ccc(NC(=S)Nc2ccc3nccnc3c2)cc1	15	-42	1	18	6	16
Cc1ccc(S(=O)(=O)N2Cc3ccccc3CC2C(=O)Nc2ccc3c(c2)OCO3)cc1 (stereo not drawn)	-1	1	54*	4	2	-11
NS(=O)(=O)c1cccc(NC(=O)COC(=O)Cc2ccc(S(=O)(=O)N3CCCCC3)s2)c1	28	-10	31	-11	-4	1
O=C(O)c1cccc(-n2c(O)c(C=C3N=c4ccccc4=N3)sc2=S)c1	32	99*	5	-13	1	31*
CC(=O)Nc1ccc(C(=O)OCC(=O)c2cccc([N+](=O)[O-])c2)cc1	-1	-6	-2	0	1	-6
O=C(O)c1ccc(N/N=C/C=C/c2ccccc2)cc1	24	92*	-11	3	7	11
CCn1c(N)c(C(=O)NC2CCCCC2)sc1=S	3	98*	-2	-5	2	2
CN(C)S(=O)(=O)c1ccc(NC(=O)Cc2ccc(S(=O)(=O)N3CCOCC3)s2)cc1	-1	-8	49*	-20	-8	5
Clc1cnc(N/N=C/c2cccs2)c(Cl)c1	2	86*	-4	10	-1	12
O=[N+]([O-])c1ccc2oc(C(O)c3cccc(Cl)c3)cc2c1 (stereo not drawn)	-9	-7	3	2	8	4
Brc1ccc(-c2nc3ncccn3c2NC2CCCCC2)o1	2	99*	-6	3	-5	-1
